Measurements from ChEMBL document CHEMBL3734718, “Development of new highly potent imidazo[1,2-b]pyridazines targeting Toxoplasma gondii calcium-dependent protein kinase 1” (Eur J Med Chem, 2015).

Legend:
[1] = molecular target: Cyclin-dependent kinase 5/CDK5 activator 1 (Homo sapiens, UniProt Q00535); experiment: Inhibition of human recombinant CDK5/P25 expressed in Escherichia coli using histone H1 substrate after 30 mins by scintillation and luminescence counting method in presence of [gamma-33P]ATP
[2] = Cytotoxicity against HFF assessed as cell proliferation after 96 hrs by alamar blue reduction assay; assay type: cell-based; details: human, HFF cells
Method in brief: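 Non-specific toxicity to HFF host cells was measured by Alamar Blue reduction as a quantitative read-out of cell proliferation, with the CC50 derived.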

[3] = molecular target: T1, Serine/threonine-protein kinase haspin (Homo sapiens, UniProt Q8TF76); experiment: Inhibition of human recombinant haspin kinase domain expressed in Escherichia coli BL21-KRX using histone H3 (1 to 21) peptide substrate after 30 mins by scintillation and luminescence counting method in the presence of [gamma-33P]ATP
T1 sequence (Q8TF76 whole entry): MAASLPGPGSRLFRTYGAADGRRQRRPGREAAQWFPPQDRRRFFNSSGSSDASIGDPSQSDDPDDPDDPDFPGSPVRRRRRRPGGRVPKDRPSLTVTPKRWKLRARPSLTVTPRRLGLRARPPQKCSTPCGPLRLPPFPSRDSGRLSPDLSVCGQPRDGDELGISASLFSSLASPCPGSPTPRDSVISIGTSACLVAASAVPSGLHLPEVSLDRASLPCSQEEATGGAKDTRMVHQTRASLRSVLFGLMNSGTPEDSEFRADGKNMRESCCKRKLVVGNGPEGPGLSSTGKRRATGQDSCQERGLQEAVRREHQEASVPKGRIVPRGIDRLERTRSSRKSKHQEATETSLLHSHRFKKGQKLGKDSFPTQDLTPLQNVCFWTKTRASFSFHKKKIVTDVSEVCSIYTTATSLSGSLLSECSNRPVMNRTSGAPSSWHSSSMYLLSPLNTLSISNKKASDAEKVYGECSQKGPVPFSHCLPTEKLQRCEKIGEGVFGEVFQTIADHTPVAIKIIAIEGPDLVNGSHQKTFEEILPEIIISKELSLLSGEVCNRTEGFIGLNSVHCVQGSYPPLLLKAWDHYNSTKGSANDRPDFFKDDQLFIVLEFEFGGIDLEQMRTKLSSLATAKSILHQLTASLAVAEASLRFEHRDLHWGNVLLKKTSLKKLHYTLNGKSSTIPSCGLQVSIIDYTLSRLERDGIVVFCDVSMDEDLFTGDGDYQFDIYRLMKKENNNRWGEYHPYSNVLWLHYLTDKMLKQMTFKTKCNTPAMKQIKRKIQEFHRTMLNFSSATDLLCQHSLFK

[4] = molecular target: Glycogen synthase kinase-3 (Sus scrofa, UniProt B2LUN4+I6LNT8); experiment: Inhibition of porcine brain GSK-3 alpha/beta using GS-1 substrate after 30 mins by scintillation and luminescence counting method in the presence of [gamma-33P]ATP
[5] = molecular target: Receptor-interacting serine/threonine-protein kinase 3 (Homo sapiens, UniProt Q9Y572); experiment: Inhibition of full length human GST-tagged RIPK3 expressed in Spodoptera frugiperda Sf9 cells after 30 mins by scintillation and luminescence counting method in the presence of [gamma-33P]ATP
[6] = Lipophilicity, log P of the compound; assay type: physicochemical; details: octanol/water
Toxoplasma gondii = experiment: Antiparasitic activity against Toxoplasma gondii RH tachyzoite expressing beta-galactosidase assessed as inhibition of tachyzoite invasion into human foreskin fibroblast host cells after 96 hrs by colorimetric microtitre assay; assay type: functional, organism-based
Method in brief: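 Invasion of HFF host cells by a recombinant T. gondii strain carrying bacterial β-galactosidase was judged indirectly from parasite growth inhibition in a colorimetric microtiter format.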

[7] = Inhibition of wild type recombinant Toxoplasma gondii CDPK1 using syntide-2 substrate after 30 mins by Kinase-Glo luminescent assay
[8] = Inhibition of porcine brain CK1-delta/epsilon using CKS peptide substrate after 30 mins by scintillation and luminescence counting method in presence of [gamma-33P]ATP; set-up: species or system Sus scrofa
[9] = Selectivity ratio of IC50 for full length human GST-tagged RIPK3 expressed in Spodoptera frugiperda Sf9 cells to IC50 for wild type recombinant Toxoplasma gondii CDPK1
[10] = Selectivity ratio of IC50 for porcine brain CK1-delta/epsilon to IC50 for wild type recombinant Toxoplasma gondii CDPK1
[11] = Selectivity ratio of IC50 for porcine brain GSK-3 alpha/beta to IC50 for wild type recombinant Toxoplasma gondii CDPK1
[12] = Selectivity ratio of IC50 for human recombinant CDK5/P25 expressed in Escherichia coli to IC50 for wild type recombinant Toxoplasma gondii CDPK1; assay type: cell-free
[13] = Selectivity ratio of IC50 for human recombinant haspin kinase domain expressed in Escherichia coli BL21-KRX to IC50 for wild type recombinant Toxoplasma gondii CDPK1; assay type: cell-free

Chain of Cyclin-dependent kinase 5/CDK5 activator 1 (Q00535 whole entry): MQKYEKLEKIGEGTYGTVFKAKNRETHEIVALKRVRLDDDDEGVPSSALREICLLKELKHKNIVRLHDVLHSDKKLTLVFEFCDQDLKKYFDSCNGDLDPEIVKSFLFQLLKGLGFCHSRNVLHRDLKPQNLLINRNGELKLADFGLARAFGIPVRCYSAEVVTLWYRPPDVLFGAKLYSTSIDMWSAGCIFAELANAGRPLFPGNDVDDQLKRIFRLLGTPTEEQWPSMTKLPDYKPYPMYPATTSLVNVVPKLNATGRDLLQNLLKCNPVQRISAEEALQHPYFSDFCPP
Chain of Cyclin-dependent kinase 5/CDK5 activator 1 (Q15078 whole entry, further chain): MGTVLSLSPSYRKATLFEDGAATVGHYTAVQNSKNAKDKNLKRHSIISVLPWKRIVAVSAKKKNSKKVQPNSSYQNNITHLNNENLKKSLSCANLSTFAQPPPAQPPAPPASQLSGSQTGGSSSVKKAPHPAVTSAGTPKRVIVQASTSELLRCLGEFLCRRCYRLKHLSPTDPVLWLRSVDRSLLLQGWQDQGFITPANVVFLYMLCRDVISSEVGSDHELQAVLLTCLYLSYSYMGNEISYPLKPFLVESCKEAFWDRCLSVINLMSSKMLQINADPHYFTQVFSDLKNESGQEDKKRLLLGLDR
Chain of Receptor-interacting serine/threonine-protein kinase 3 (Q9Y572 whole entry): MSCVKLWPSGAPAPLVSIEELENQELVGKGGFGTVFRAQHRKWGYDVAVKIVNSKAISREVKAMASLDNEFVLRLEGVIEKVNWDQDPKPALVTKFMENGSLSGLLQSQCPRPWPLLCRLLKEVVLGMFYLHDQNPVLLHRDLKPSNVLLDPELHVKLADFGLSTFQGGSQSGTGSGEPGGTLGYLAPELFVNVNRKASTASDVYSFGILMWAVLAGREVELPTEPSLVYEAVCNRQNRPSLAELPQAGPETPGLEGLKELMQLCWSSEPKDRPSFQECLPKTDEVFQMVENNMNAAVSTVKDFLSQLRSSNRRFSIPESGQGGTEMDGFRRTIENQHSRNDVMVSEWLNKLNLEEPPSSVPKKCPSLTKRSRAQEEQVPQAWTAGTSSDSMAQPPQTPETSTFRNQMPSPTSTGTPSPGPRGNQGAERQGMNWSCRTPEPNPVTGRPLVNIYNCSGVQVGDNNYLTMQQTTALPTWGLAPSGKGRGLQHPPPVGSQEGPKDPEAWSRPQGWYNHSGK

IC50 [1] [µM]	IC50 [3] [µM]	IC50 [4] [µM]	IC50 [5] [µM]	logP [6]	IC50 [8] [µM]	Structure (SMILES)	CC50 at 96 h [2] [µM]	EC50 (Toxoplasma gondii) [µM]	IC50 [7] [µM]	Ratio IC50 [9]	Ratio IC50 [10]	Ratio IC50 [11]	Ratio IC50 [12]	Ratio IC50 [13]
> 10	> 10	> 10	0.88		0.51	CN1CCN(c2ccc3nc(-c4cccc5ccccc45)c(-c4ccncc4)n3n2)CC1	21.3	0.07	0.008	> 100	25	> 1000	> 1000	> 1000
> 10	> 10	> 10	> 10		2	CN1CCN(c2ccc3nc(-c4cccc5c4OCCO5)c(-c4ccncc4)n3n2)CC1	> 50	0.94	1.23					
> 10	> 10	> 10	> 10		> 10	CN1CCN(c2ccc3nc(-c4cccc5c4OCO5)c(-c4ccncc4)n3c2)CC1	> 50	> 5	0.85					
> 10	> 10	> 10	7.6		0.15	CN1CCN(c2ccc3nc(-c4ccc5c(c4)OCO5)c(-c4ccncc4)n3n2)CC1	17.5	0.63	0.15					
> 10	> 10	> 10	> 10		> 10	CN1CCN(c2ccc3nc(-c4cccc5c4OCO5)c(-c4cccnc4)n3n2)CC1	35.9	> 5	6.5					
> 10	> 10	5.4	2.5		0.37	CN1CCN(c2ccc3nc(-c4cccc5c4OCO5)c(-c4ccncc4)n3n2)CC1	42.5	0.1	0.014	> 100	25	> 380	> 380	> 380
> 10	> 10	2.2	> 10		≥ 10	CN1CCN(c2ccc3nc(-c4cccc5c4OCO5)c(-c4ccccc4)n3n2)CC1	21.9	1.9	5.4					

The remaining lines, values behind:

Structure (SMILES)	IC50 [1] [µM]	IC50 [3] [µM]	IC50 [4] [µM]	IC50 [5] [µM]	logP [6]	IC50 [8] [µM]	CC50 at 96 h [2] [µM]	EC50 (Toxoplasma gondii) [µM]	IC50 [7] [µM]	Ratio IC50 [9]	Ratio IC50 [10]	Ratio IC50 [11]	Ratio IC50 [12]	Ratio IC50 [13]
CN1CCN(c2ccc3nc(-c4ccc5c(c4)OCCO5)c(-c4ccncc4)n3n2)CC1	> 10	> 10	> 10	> 10	< 3	≥ 10	7.6	0.49	0.11					
CN1CCN(c2ccc3nc(-c4ccc(-c5ccccc5)s4)c(-c4ccncc4)n3n2)CC1	> 10	> 10	> 10	> 10	5	> 10	6.8	3.07	3.58					
CN1CCN(c2ccc3nc(-c4cccc(C(=O)N5CCOCC5)c4)c(-c4ccncc4)n3n2)CC1	> 10	3.9	> 10	> 10	< 3	> 10	6.4	> 5	3.05					
CN1CCN(c2ccc3nc(-c4cccc(-c5cccs5)c4)c(-c4ccncc4)n3n2)CC1	> 10	> 10	10	0.27	5	3.1	6.7	1.42	0.37					
COc1cccc(-c2nc3ccc(N4CCN(C)CC4)nn3c2-c2ccncc2)c1	> 10	> 10	8.8	≥ 10		0.4	38	0.05	0.009					
CC1CN(c2ccc3nc(-c4cccc5c4OCO5)c(-c4ccncc4)n3n2)CC(C)N1C (configuration not stated)							> 50	0.63	0.63					
CCOc1ccc2c(-c3nc4ccc(N5CCN(C)CC5)nn4c3-c3ccncc3)cccc2c1	> 10	> 10	> 10	1.7	5	> 10	7.6	1.71	0.91					
CN1CCN(c2ccc3nc(-c4cccc(-c5ccccc5)c4)c(-c4ccncc4)n3n2)CC1	> 10	> 10	> 10	0.45		> 10	10.9	1	0.44					
COc1ccc2c(-c3nc4ccc(N5CCN(C)CC5)nn4c3-c3ccncc3)cccc2c1	> 10	> 10	> 10	1.2		> 10	20.9	2.21	0.5					
CN1CCN(c2ccc3nc(-c4cccc(-c5ccsc5)c4)c(-c4ccncc4)n3n2)CC1	> 10	> 10	7.6	0.3	5	≥ 10	6.3	0.61	0.5					
CN1CCN(c2ccc3nc(-c4ccc(C(=O)N5CCOCC5)cc4)c(-c4ccncc4)n3n2)CC1	> 10	> 10	> 10	> 10		> 10	14.1	> 5	> 5					
c1cc2c(c(-c3nc4cccnn4c3-c3ccncc3)c1)OCO2	> 10	> 10	3.5	5.5	5	2.4	8.2	1.28	0.22					
CCc1nc(N)nc(N)c1-c1ccc(Cl)cc1 [PYRIMETHAMINE]							> 50	0.34						
CN1CCN(c2ccc3nc(-c4ccc(-c5ccccc5)cc4)c(-c4ccncc4)n3n2)CC1	> 10	> 10	> 10	> 10		> 10	13.7	> 5	3.43					
CN1CCN(c2ccc3nc(-c4ccc5ncsc5c4)c(-c4ccncc4)n3n2)CC1	> 10	> 10	> 10	> 10		0.95	17.5	1.66	0.4					
